Screening results as filed in PubChem.
Compounds with a hit are over-represented: about 1.8% of the library has one in this group of screens.
M5 antag = CHRM5 antagonism in calcium assay; P08912; CHO-hM5 cells, Fluo-8 calcium fluorescence, ACh EC80; inhibition, % at 3 µM; 360,000 compounds, 0.59% hits;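 active = inhibition above a per-plate cutoff, the mean of that plate's test compounds plus 3 SD, cut at about 27% in these data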
Target sequence (P08912 whole entry, looked up): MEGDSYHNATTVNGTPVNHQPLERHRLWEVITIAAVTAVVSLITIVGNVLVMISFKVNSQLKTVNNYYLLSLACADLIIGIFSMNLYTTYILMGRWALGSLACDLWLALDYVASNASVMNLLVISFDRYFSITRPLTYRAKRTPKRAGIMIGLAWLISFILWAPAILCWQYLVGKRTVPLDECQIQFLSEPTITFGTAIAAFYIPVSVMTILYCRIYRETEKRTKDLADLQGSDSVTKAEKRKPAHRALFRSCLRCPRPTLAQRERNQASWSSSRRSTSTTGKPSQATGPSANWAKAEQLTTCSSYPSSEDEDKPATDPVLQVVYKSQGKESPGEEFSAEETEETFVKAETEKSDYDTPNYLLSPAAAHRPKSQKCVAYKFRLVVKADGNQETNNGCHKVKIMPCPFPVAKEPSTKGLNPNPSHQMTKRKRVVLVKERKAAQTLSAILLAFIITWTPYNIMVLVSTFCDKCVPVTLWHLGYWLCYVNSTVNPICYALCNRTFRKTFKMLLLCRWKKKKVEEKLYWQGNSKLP
M5 ag = agonists of human muscarinic M5 receptor (CHRM5); AID 624037; CHO-K1 hM5 cells, Fluo-8 calcium fluorescence; 0% DMSO wells, 100% maximal acetylcholine response; activation, % at 3 µM; 360,000 compounds, 0.19% hits;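 active = activation above the run's mean over test compounds plus 3 SD, cut at about 23% in these data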;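 note: signal is peak over basal fluorescence ratio across the kinetic read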
M4 ag = CHRM4 agonism in calcium assay | activation, % at 3 µM | CHO-K1 hM4/Gqi5, Fluo-8 calcium fluorescence; vehicle 0%, full acetylcholine response 100% | AID 624127 | 360,000 compounds, 0.14% hits;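 active = activation above the run mean over all test wells plus 3 SD, cut at about 32% in these data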;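 note: peak over basal fluorescence ratio per well then scaled between controls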
M4 antag = antagonists of human muscarinic M4 receptor (CHRM4); P08173; CHO-hM4 cells, ACh EC80, Fluo-8 calcium fluorescence; inhibition, % at 3 µM; 360,000 compounds, 0.73% hits;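 active = inhibition above its plate's cutoff, the mean inhibition of sample wells plus 3 SD, cut at about 27% in these data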
CHRM5 PAM = positive allosteric modulators of human muscarinic M5 receptor; P08912; CHO-K1 hM5, Fluo-8 calcium, ACh EC20 PAM; 0% = ACh EC20, 100% = ACh EC100; activation, % at 3 µM; 360,000 compounds, 0.3% hits; AID 624038;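 active = activation above the run cutoff, the mean activation of all test compounds plus 3 SD, cut at about 18% in these data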
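System – CHO-K1 hM5 cells · Compound – 3 µM, single dose · Incubation – compound preincubation 140 s before EC20 acetylcholine addition · Technique – Fluo-8 calcium fluorescence · Measure – Max/basal fluorescence ratio as % of EC20–EC100 ACh window · Benchmarks – low control EC20 acetylcholine (0%), high control EC100 acetylcholine (100%) · Replication – singlicate, one well per test compound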
CHRM4 PAM = CHRM4 positive allosteric modulation; CHO-K1 hM4/Gqi5, Fluo-8 calcium fluorescence, ACh EC20; 0% = ACh EC20, 100% = maximal ACh; 360,000 compounds, 0.4% hits; activation, % at 3 µM; AID 624126;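 active = activation above its plate's cutoff, the mean activation of sample wells plus 3 SD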
Hits are given with their value; 0 = inactive.

SMILES	M5 antag	M5 ag	M4 ag	M4 antag	CHRM5 PAM	CHRM4 PAM
COC(=O)[C@H]1[C@@H](C)N(Cc2ccccc2)C(=O)N[C@H]1c1cccc(C(F)(F)F)c1	0	0	0	0	18.5	0
CCCCCCN1C=CC(=C/C=C(\C#N)C(=O)OCC)C=C1	34.4	51.0	253.3	36.5	0	0
O=C(C[n+]1cc(-c2ccc(F)cc2)n2c1CCC2)N1c2ccccc2Sc2ccccc21	97.1	0	0	80.7	0	0
CCCCN1C(=O)C(=O)N(CC(=O)Nc2cc(Cl)ccc2OC)C1=O	0	0	0	0	0	24
Cc1ccc(CC2(OCCN(C)C)CCC(C(C)(C)C)CC2)cc1 (centres undefined)	0	0	0	0	0	0
Cc1c(CCOC(=O)C23CC4CC(CC(C)(C4)C2)C3)sc[n+]1Cc1ccccc1	98.4	0	0	69.2	0	0
NS(=O)(=O)c1ccc(NC(=O)COC(=O)CCCN2C(=O)c3cccc4cccc(c34)C2=O)cc1	0	0	0	0	0	0
CCN1C(=O)N[C@@H](c2ccco2)C(C(=O)OC)=C1C	0	0	0	0	0	0
CCOC(=O)c1ccc(N2CCN(c3ccc(F)cc3)CC2)c(NC(=O)Nc2cccc(OC)c2)c1	0	0	0	0	0	0
Cc1cccc(N(Cc2ccccc2)C(=O)c2ccccc2S(C)(=O)=O)c1	0	0	0	0	0	0
O=C(Nc1cccc2ccccc12)c1csc(COCCO)n1	0	0	0	0	0	0
CCOc1ccc(Br)cc1/C(C)=N\NC1=NCCN1	32	0	0	0	0	0
N=C1/C(=C/c2coc3ccccc3c2=O)C(=O)N=C2SC(c3ccco3)=NN12	53.4	222.9	64.3	0	0	0
O=C(O)CC1(CC(=O)Nc2cc3ccccc3cn2)CCCCC1	0	0	0	0	0	0
CC(C)C[C@@H]1COc2cccc(N3CCC[C@H]3CO)c2S(=O)(=O)N1	0	0	0	0	0	0
O=C(CCN1CCN(CCO)CC1)Nc1ccc(OCc2ccccc2)cc1	0	0	0	0	0	0
Cc1cc(C(=O)CSc2nc3ccc(Cl)cc3[nH]2)c(C)n1CC1CCCO1 (centres undefined)	0	0	0	31	0	0
CN1/C(=C\C=C2/SC(=S)NC2=O)C(C)(C)c2ccccc21	58	51	65	44	0	0
CN(C)S(=O)(=O)c1ccc2c(c1)nc(CCC(=O)NCC(=O)Nc1ccc(F)c(F)c1F)n2C	0	0	0	0	0	0
COc1ccc(N2CCN(C(=O)CSc3nnc4n3C(C)(C)Cc3ccccc3-4)CC2)cc1	0	0	0	0	0	0
O=C(O)c1ccc(-c2ccc(/C=N/Nc3ccc([N+](=O)[O-])cc3)o2)cc1	28	55	0	0	0	0
CN(C)CCCC1(O)c2ccccc2CCc2ccccc21	0	0	0	0	0	0
O=C1/C(=C/c2ccc(N3CCOCC3)o2)SC(=Nc2ccccc2)N1CCc1c[nH]c2ccccc12	0	0	0	42	0	0
Cc1nn(C(C)C(=O)NC2CCCCCC2)c(=O)c2nn(-c3ccccc3)c(C)c12 (centres undefined)	0	0	0	0	0	0
Cc1cc(/C=C(\C#N)C(N)=O)c(C)n1-c1ccc(N2CCOCC2)c([N+](=O)[O-])c1	0	29	0	0	0	0
SMILES	M5 antag	M5 ag	M4 ag	M4 antag	CHRM5 PAM	CHRM4 PAM
O=C(COc1ccccc1F)Nc1cc(S(=O)(=O)Nc2cccc(Cl)c2)ccc1O	0	0	0	0	0	0
O=C(NCCN1CCOCC1)c1ccc2c(c1)N(Cc1ccccc1F)C(=O)CS2	0	0	0	47	0	0
CSCCC(NC(=O)c1ccccc1Cl)C(=O)NCCOc1ccc(C)cc1 (centres undefined)	0	0	0	0	0	0
CC(C)(C)c1ccc(S(=O)(=O)N2CCC(O)(c3ccc(Cl)cc3)CC2)cc1	30.3	0	0	0	0	0
C=CCN1C(=O)c2ccccc2Sc2ccc(C(=O)N3CCN(C)CC3)cc21	0	0	0	0	0	0
Cc1cc(NC(=O)c2ccc(F)c(S(=O)(=O)N3CCCCC3)c2)no1	0	0	0	51.0	0	0
Cc1cc(C)c(OCC(=O)Nc2ccc(NC(=O)c3ccco3)cc2)c([N+](=O)[O-])c1	0	0	0	0	26	0
CCC(C)N(C(=O)COC(=O)CCc1c[nH]c2ccccc12)C1CCS(=O)(=O)C1 (centres undefined)	0	0	0	0	0	0
COc1cc(/C=C2/SC(=S)N(CC3CCCO3)C2=O)ccc1O (centres undefined)	0	0	33	0	0	0
N=C1/C(=C\c2coc3ccccc3c2=O)C(=O)N=C2SC(c3ccncc3)=NN12	51.5	65.0	41.2	28.3	0	0
COc1cc(CN2C[C@@H](CO)O[C@@H](n3cnc4c(NCC(C)C)ncnc43)C2)cc(OC)c1OC	0	0	0	0	0	16.8
Cc1cc(C)c2c(N)c(C(=O)c3ccc(Cl)cc3)sc2n1	0	0	0	0	0	28
CN(C)c1ccc(NC2=C(Cl)C(=O)c3ccccc3C2=O)cc1	34	0	0	36	0	0
Cc1[nH]c(C)c(S(=O)(=O)NCc2ccc(Cl)cc2)c1C(=O)N1CCCC1	0	0	0	0	0	0
CCOC(=O)c1c(-c2ccc(C)o2)csc1NC(=O)CSc1nnc(C)s1	0	0	0	0	0	0
COC(=O)c1c(C)[nH]c(C(=O)COC(=O)CCc2ccc(OC)c(OC)c2)c1C	0	0	0	0	0	0
Cn1cc(CNC(=O)C2CCC(=O)N(Cc3ccccc3F)C2)cn1 (centres undefined)	0	0	0	0	0	20
O=C(CS(=O)CC(=O)Nc1cccnc1)Nc1ccc(F)cc1 (centres undefined)	0	0	0	0	0	0
N#CC1=C(N2CCCCC2)c2cc3c(n2C1=O)CCCC3	0	0	0	30.5	0	0
COc1ccc2c(c1)Cc1sc(NC(=O)c3ccco3)nc1-2	0	0	0	0	0	27
Cc1cccc2sc(N(CCCN(C)C)C(=O)c3ccc4ncsc4c3)nc12	0	0	0	29.8	0	33.8
O=C(CSc1ccc(-c2nc3ccccc3[nH]2)cn1)Nc1ccc(S(=O)(=O)NC2CC2)cc1	0	0	0	31	0	0
OCCNC(=S)NCCc1ccccc1	0	0	0	0	0	0
CCc1nc2ccc(C(=O)Nc3cccc(NS(C)(=O)=O)c3)cn2c1N(C)C(=O)c1cccc(OC)c1	0	0	0	0	0	0
COc1ccc(C)cc1NC(=O)CSc1nnc2ccc(-c3ccncc3)nn12	0	0	0	27.3	0	0
CC(=NNc1nc2ccccc2s1)c1ccncn1	0	0	0	58.2	0	0
Cc1cc(/C=C(\C#N)C(=O)NC2CCCCCC2)c(C)n1C	0	0	0	0	0	23
CC(NC(=O)Cc1cccs1)C(c1cccs1)N1CCOCC1 (centres undefined)	0	0	0	0	0	35.6
CCOC(=O)/C(=C/c1ccc(OC(=O)c2ccccc2)cc1)C(C)=O	0	0	0	0	0	21
